Laboratory results taken from ChEMBL document CHEMBL4368912, “Discovery and Development of N-[4-(1-Cyclobutylpiperidin-4-yloxy)phenyl]-2-(morpholin-4-yl)acetamide Dihydrochloride (SUVN-G3031): A Novel, Potent, Selective, and Orally Active Histamine H3 Receptor Inverse Agonist with Robust Wake-Promoting Activity” (J Med Chem, 2019).
One block for each molecule: values may come before it.

Key:
Histamine H3 receptor = Histamine H3 receptor (Homo sapiens, UniProt Q9Y5N1); assay: Displacement of [3]-RAMH from recombinant human histamine H3 receptor expressed in CHO-K1 cell membranes after 60 mins by scintillation counting
Histamine H3 receptor, sequence (Q9Y5N1 whole entry): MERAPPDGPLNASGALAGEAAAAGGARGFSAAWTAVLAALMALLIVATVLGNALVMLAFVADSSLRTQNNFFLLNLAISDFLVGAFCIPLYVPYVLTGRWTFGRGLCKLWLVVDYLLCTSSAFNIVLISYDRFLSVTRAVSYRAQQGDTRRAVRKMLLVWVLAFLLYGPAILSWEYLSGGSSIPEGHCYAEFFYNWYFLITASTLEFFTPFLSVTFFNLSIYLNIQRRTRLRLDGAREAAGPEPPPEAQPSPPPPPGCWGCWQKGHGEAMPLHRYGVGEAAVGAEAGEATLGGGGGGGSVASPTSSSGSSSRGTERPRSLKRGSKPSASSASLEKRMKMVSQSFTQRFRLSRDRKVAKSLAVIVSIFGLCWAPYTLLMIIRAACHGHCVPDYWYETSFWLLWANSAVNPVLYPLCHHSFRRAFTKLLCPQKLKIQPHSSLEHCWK

[1] = Ratio of drug uptake in Wistar rat brain to plasma at 3 mg/kg, po by LC-MS/MS analysis; assay type: ADME, organism-based; settings: brain and plasma, read-out: BPR
Outline: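 Fasted male Wistar rats were dosed orally with water for injection as the vehicle. Total brain and plasma concentrations were measured at 1 h after dosing and expressed as a ratio.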

[2] = AUC (0 to 24 hrs) in Wistar rat at 1 mg/kg, iv by LC-MS/MS analysis; assay type: ADME, organism-based; set-up: time < 24 hr, dose 1 mg/kg, route intravenous; settings: in vivo; for AUC(0-t) at 24 h: Wistar; for AUC: 24 h
Outline: (§1)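 Fasted male Wistar rats; compound in water for injection, given i.v. (2 mL/kg) or p.o. (10 mL/kg). Plasma exposure measured as AUC0-24hr.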

[3] = Tmax in Wistar rat at 3 mg/kg, po or 1 mg/kg, iv by LC-MS/MS analysis; assay type: ADME, organism-based; settings: in vivo
Outline: (§2)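 Fasted male Wistar rats were dosed orally and intravenously, with water for injection as the vehicle for both routes, at dosing volumes of 10 mL/kg p.o. and 2 mL/kg i.v.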

[4] = AUC (0 to 24 hrs) in Wistar rat at 3 mg/kg, po by LC-MS/MS analysis; assay type: ADME, organism-based; set-up: dose 3 mg/kg, time < 24 hr, route oral; settings: in vivo; outline: as §1
[5] = Volume of distribution at steady state in Wistar rat at 3 mg/kg, po or 1 mg/kg, iv by LC-MS/MS analysis; assay type: ADME, organism-based; settings: in vivo; for Vd: Wistar, read-out: Vdss; outline: as §2
[6] = Dissociation constant, pKa1 of the compound by potentiometric titration assay; assay type: physicochemical
[7] = Dissociation constant, pKa2 of the compound by potentiometric titration assay; assay type: physicochemical
[8] = Lipophilicity, log D of the compound at pH 7.4; assay type: physicochemical; settings: buffer
[9] = Oral bioavailability in Wistar rat at 3 mg/kg by LC-MS/MS analysis; assay type: ADME, organism-based; settings: in vivo; outline: as §2
[10] = Partition coefficient, log P of the compound; assay type: physicochemical; settings: octanol/water
[11] = Clearance in Wistar rat at 1 mg/kg, iv by LC-MS/MS analysis; assay type: ADME, organism-based; settings: in vivo
Outline: (§3)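 Fasted male Wistar rats dosed i.v. in water for injection at 2 mL/kg. Clearance and half-life derived from the i.v. plasma profile.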

[12] = Half life in Wistar rat at 1 mg/kg, iv by LC-MS/MS analysis; assay type: ADME, organism-based; settings: in vivo; outline: as §3

Ki (Histamine H3 receptor): 6.4 nM
SMILES: O=C(CN1CCC(O)CC1)Nc1ccc(OC2CCN(C3CCC3)CC2)cc1

Ki (Histamine H3 receptor): 26.9 nM
SMILES: O=C(CN1CCCC1)Nc1ccc(OC2CCN(C3CCC3)CC2)cc1C(F)(F)F

Ki (Histamine H3 receptor): 11 nM
SMILES: O=C(CN1CCC(F)CC1)Nc1ccc(OC2CCN(C3CCC3)CC2)cc1

Ki (Histamine H3 receptor): 75.8 nM
SMILES: O=C(CN1CCOCC1)Nc1ccc(OC2CCN(C3CCC3)CC2)cc1C(F)(F)F

Ki (Histamine H3 receptor): 2.9 nM
SMILES: O=C(NCCN1CCCC1)c1ccc(OC2CCN(C3CCC3)CC2)cc1

Ki (Histamine H3 receptor): 4.89 nM
SMILES: CN(C(=O)CN1CCOCC1)c1ccc(OC2CCN(C3CCC3)CC2)cc1

Ki (Histamine H3 receptor): 3.2 nM
SMILES: O=C(NCCN1CCCCC1)c1ccc(OC2CCN(C3CCC3)CC2)cc1

Ki (Histamine H3 receptor): 9.17 nM
SMILES: O=C(CN1CCS(=O)(=O)CC1)Nc1ccc(OC2CCN(C3CCC3)CC2)cc1

Kp [1]: 0.41
AUC(0-t) at 24 h [2]: 1740 ng·h/mL
Tmax [3]: 6 h
AUC(0-t) at 24 h [4]: 1430 ng·h/mL
Vdss [5]: 13 L/kg
SMILES: O=C1c2ccc(OC3CCN(C4CCC4)CC3)cc2CCN1C1CCN(C2CCC2)CC1

Ki (Histamine H3 receptor): 14.9 nM
SMILES: O=C(CN1CCOCC1)Nc1ccc(OC2CCN(C3CCC3)CC2)cc1F

pKa [6]: 9.2
Kp [1]: 36.6
AUC [2]: 1855 ng·h/mL
pKa [7]: 7.5
logD [8]: 1.3
Tmax [3]: 3.33 h
bioavailability [9]: 37%
Ki (Histamine H3 receptor): 4.8 nM
AUC(0-t) at 24 h [4]: 1390 ng·h/mL
logP [10]: 3.7
Vd [5]: 20 L/kg
SMILES: Cl.Cl.O=C(CN1CCCCC1)Nc1ccc(OC2CCN(C3CCC3)CC2)cc1

Ki (Histamine H3 receptor): 532 nM
SMILES: O=C(CN1CCOCC1)Nc1ccc(N2CCN(C3CCC3)CC2)cc1

Ki (Histamine H3 receptor): 9.5 nM
SMILES: CC(C)N1CCC(Oc2ccc(C(=O)NCCN3CCCCC3)cc2)CC1

Ki (Histamine H3 receptor): 90.8 nM
SMILES: COc1cc(OC2CCN(C3CCC3)CC2)ccc1NC(=O)CN1CCOCC1

Ki (Histamine H3 receptor): 22.1 nM
SMILES: Cc1cc(OC2CCN(C3CCC3)CC2)ccc1NC(=O)CN1CCOCC1

Ki (Histamine H3 receptor): 3.3 nM
SMILES: Cc1cc(OC2CCN(C3CCC3)CC2)ccc1NC(=O)CN1CCCCC1

Ki (Histamine H3 receptor): 62 nM
SMILES: O=C(CN1CCOCC1)Nc1ccc(OC2CCN(C3CCC3)CC2)c(F)c1

Ki (Histamine H3 receptor): 2.4 nM
SMILES: Cc1cc(OC2CCN(C3CCC3)CC2)ccc1NC(=O)CN1CCC[C@H]1C

pKa [6]: 8.9
clearance [11]: 67 mL/min/kg
AUC(0-t) at 24 h [2]: 212 ng·h/mL
half-life [12]: 1.88 h
pKa [7]: 6.4
logD [8]: 0.6
Tmax [3]: 0.58 h
bioavailability [9]: 10%
Ki (Histamine H3 receptor): 1.2 nM
AUC(0-t) at 24 h [4]: 63 ng·h/mL
logP [10]: 2.1
Vd [5]: 9 L/kg
SMILES: Cl.Cl.O=C(CN1CCCC1CO)Nc1ccc(OC2CCN(C3CCC3)CC2)cc1 (stereo not given)

Ki (Histamine H3 receptor): 1460 nM
SMILES: C[C@@H]1CCCN1CC(=O)Nc1ccc(N2CCOCC2)cc1

Ki (Histamine H3 receptor): > 10000 nM
SMILES: O=C(CN1CCOCC1)Nc1ccccc1OC1CCN(C2CCC2)CC1

clearance [11]: 156 mL/min/kg
AUC(0-t) at 24 h [2]: 174 ng·h/mL
Tmax [3]: 3.33 h
bioavailability [9]: 48%
Ki (Histamine H3 receptor): 2.4 nM
AUC(0-t) at 24 h [4]: 205 ng·h/mL
Vd [5]: 135 L/kg
SMILES: O=C(NCCN1CCCC1)c1ccc(OC2CCN(C3CCCC3)CC2)cc1

Kp [1]: 0.16
clearance [11]: 113 mL/min/kg
AUC(0-t) at 24 h [2]: 145 ng·h/mL
half-life [12]: 1.12 h
Tmax [3]: 0.25 h
bioavailability [9]: 125%
Ki (Histamine H3 receptor): 9.51 nM
AUC(0-t) at 24 h [4]: 545 ng·h/mL
Vd [5]: 7 L/kg
SMILES: O=C(Cc1ccncc1)Nc1ccc(OC2CCN(C3CCC3)CC2)cc1.O=C(O)C(O)C(O)C(=O)O

Kp [1]: 1.2
AUC [2]: 3345 ng·h/mL
Tmax [3]: 2.17 h
bioavailability [9]: 20%
Ki (Histamine H3 receptor): 1.9 nM
AUC(0-t) at 24 h [4]: 1350 ng·h/mL
Vd [5]: 27 L/kg
SMILES: Cc1cc(OC2CCN(C3CCC3)CC2)ccc1NC(=O)CN1CCCC1.Cl.Cl

pKa [6]: 9.4
pKa [7]: 7.2
logD [8]: 1.6
Ki (Histamine H3 receptor): 3.8 nM
logP [10]: 3.4
SMILES: CC(C)N1CCC(Oc2ccc(NC(=O)CN3CCCCC3)cc2)CC1

Ki (Histamine H3 receptor): 108 nM
SMILES: C[C@@H]1CCCN1CCc1ccc(NC(=O)CN2CCOCC2)cc1
